Published values gathered from unrelated publications.
Lines come from different studies, so protocols differ.
Cell line: HeLa
Effect on: cell growth or viability
Technique: MTT

| Compound | concentration | time | measurement | result |
| --- | --- | --- | --- | --- |
| O=C(C=Cc1ccccc1)Nc1cccc(-c2ccnc(N3CCC(CO)CC3)c2)c1 | 5 µM |  | inhibition | 73.1% |
| C=C(COCc1ccc(OC)cc1)[C@@H]1CC[C@@H](C)C[C@H]1OCc1ccc(OC)cc1 | 30 µM | 72 h | inhibition | 60.6% |
| O=C(C=Cc1ccc(F)cc1)Nc1cc(-c2ccnc(N3CCC(O)CC3)c2)ccn1 | 5 µM |  | inhibition | 67.2% |
| [NH2][Pt]([NH2])([Cl])[Cl] |  | 72 h | IC50 | 6.8 µM |
| COc1ccc(COC[C@@](O)(CNCc2ccc(F)cc2)[C@@H]2CC[C@@H](C)C[C@H]2OCc2ccc(OC)cc2)cc1 | 30 µM | 72 h | inhibition | 99.1% |
| O=c1c(C=NNC(=S)Nc2ccccc2)coc2ccccc12 |  | 48 h | IC50 | 91.9 µM |
| O=C(C=Cc1ccccc1)Nc1cc(-c2ccnc(N3CCC(O)CC3)c2)ccn1 |  | 72 h | IC50 | 0.0741 µM |
| C=C(COCc1ccc(F)cc1)[C@@H]1CC[C@@H](C)C[C@H]1OCc1ccc(F)cc1 | 10 µM | 72 h | inhibition | 32.8% |
| Cc1cc(NC(=O)C=Cc2ccccc2)cc(-c2ccnc(N3CCOCC3)c2)c1 | 5 µM |  | inhibition | 16.2% |
| COC(=O)COc1c(Cc2cc(C(C)(C)CC(C)(C)C)cc(-n3nc4ccccc4n3)c2OCC(=O)OC)cc(C(C)(C)CC(C)(C)C)cc1-n1nc2ccccc2n1 |  |  | GI50 | 8.12 µM |
| C[C@@H]1CC[C@@H]([C@@](C)(O)Cn2cnc3ccccc32)[C@H](OCc2ccccc2)C1 | 30 µM | 72 h | inhibition | 86.3% |
| O=C(CCc1ccccc1)Nc1cc(-c2ccnc(N3CCC(O)CC3)c2)ccn1 | 5 µM |  | inhibition | 82.9% |
| COc1cccc2c1C(=O)c1c(O)c3c(c(O)c1C2=O)C[C@@](O)(C(=O)CO)C[C@@H]3O[C@H]1C[C@H](N)[C@H](O)[C@H](C)O1 |  |  | GI50 | 4.21 µM |
| Cc1cccc(/C=C/C(=O)Nc2cc(-c3ccnc(N4CCOCC4)c3)ccn2)c1 | 5 µM |  | inhibition | 72% |
| O=C(Nc1cccc([N+](=O)[O-])c1)c1cccs1 |  |  | IC50 | 282 µM |
| COc1ccc(COC[C@@](O)(CNCc2ccccc2)[C@@H]2CC[C@@H](C)C[C@H]2OCc2ccc(OC)cc2)cc1 | 30 µM | 72 h | inhibition | 97.4% |
| C[C@H](CCC(=O)O)[C@H]1CC[C@H]2[C@@H]3CC[C@@H]4C[C@H](O)CC[C@]4(C)[C@H]3CC[C@]12C |  | 72 h | IC50 | 56 µM |
| O=C(Nc1cccc([N+](=O)[O-])c1)c1ccco1 |  |  | IC50 | 637 µM |
